{"source": "ChEMBL document CHEMBL4190361", "about": "“Discovery of New Selenoureido Analogues of 4-(4-Fluorophenylureido)benzenesulfonamide as Carbonic Anhydrase Inhibitors” (ACS Med Chem Lett, 2017)", "key": {"HT-29 [1]": {"system": "HT-29", "experiment": "Cytotoxicity against human HT-29 cells assessed as reduction in cell viability at 30 to 300 uM after 48 hrs under hypoxic condition by MTT assay", "type": "functional, cell-based", "method_in_brief": "(§1)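 Cells plated at 1 × 10^4/well and exposed to test agents at 30, 100 and 300 μM for 48 h, in normoxia (20% O2) or hypoxia (0.1% O2). Viability is expressed relative to untreated control set at 100%, as mean ± SEM of three experiments.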"}, "Carbonic anhydrase 9": {"target": "Carbonic anhydrase 9 (Homo sapiens, UniProt Q16790)"}, "MDA-MB-231 [2]": {"system": "MDA-MB-231", "experiment": "Cytotoxicity against human MDA-MB-231 cells assessed as reduction in cell viability at 30 to 100 uM after 48 hrs under normoxic condition by MTT assay", "type": "functional, cell-based", "method_in_brief": "as §1"}, "PC-3 [3]": {"system": "PC-3", "experiment": "Cytotoxicity against human PC3 cells assessed as reduction in cell viability at 30 to 300 uM after 48 hrs under hypoxic condition by MTT assay", "type": "functional, cell-based", "method_in_brief": "as §1"}, "MDA-MB-231 [4]": {"system": "MDA-MB-231", "experiment": "Cytotoxicity against human MDA-MB-231 cells assessed as reduction in cell viability at 30 to 100 uM after 48 hrs under hypoxic condition by MTT assay", "type": "functional, cell-based", "method_in_brief": "as §1"}, "MDA-MB-231 [5]": {"system": "MDA-MB-231", "experiment": "Cytotoxicity against human MDA-MB-231 cells assessed as reduction in cell viability at 300 uM after 48 hrs under hypoxic condition by MTT assay", "type": "functional, cell-based", "method_in_brief": "as §1"}, "HT-29 [6]": {"system": "HT-29", "experiment": "Cytotoxicity against human HT-29 cells assessed as reduction in cell viability at 30 to 300 uM after 48 hrs under normoxic condition by MTT assay", "type": "functional, cell-based", "method_in_brief": "as §1"}, "MDA-MB-231 [7]": {"system": "MDA-MB-231", "experiment": "Cytotoxicity against human MDA-MB-231 cells assessed as reduction in cell viability at 300 uM after 48 hrs under normoxic condition by MTT assay", "type": "functional, cell-based", "method_in_brief": "as §1"}, "PC-3 [8]": {"system": "PC-3", "experiment": "Cytotoxicity against human PC3 cells assessed as reduction in cell viability at 30 to 300 uM after 48 hrs under normoxic condition by MTT assay", "type": "functional, cell-based", "method_in_brief": "as §1"}, "MDA-MB-231 [9]": {"system": "MDA-MB-231", "experiment": "Cytotoxicity against human MDA-MB-231 cells assessed as reduction in cell viability at 30 uM after 48 hrs under normoxic condition by MTT assay", "type": "functional, cell-based", "method_in_brief": "as §1"}, "[10]": {"experiment": "Gpx-like activity of the compound assessed as GSH-mediated H2O2 reduction by measuring NADPH consumption measured within 100 secs by UV spectroscopic analysis", "type": "functional", "method_in_brief": "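NADPH-coupled GPx assay with GSH as substrate and H2O2 as oxidant, with glutathione reductase. Initial conditions: NADPH 0.6 mM, GSH 2.0 mM, H2O2 5 mM, GR 8 units/mL, catalyst 0.2 mM, pH 7.4 phosphate buffer, room temperature. Read-out is the absorbance decrease at 340 nm from NADPH consumption. Mean ± SD of three experiments.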"}, "[11]": {"experiment": "Gpx-like activity of the compound assessed as H2O2 reduction by measuring DTT oxidation measured within 35 mins by 1H-NMR analysis", "type": "functional", "method_in_brief": "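Oxidation of reduced DTT followed by 1H NMR, with DTTred and DTTox populations taken from signal integration. Catalyst loading 10%. Control run without catalyst, with (PhSe)2 as a standard comparator. T50 is the time to halve the initial DTTred. Mean ± SD of three separate experiments.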"}, "PC-3 [12]": {"system": "PC-3", "experiment": "Cytotoxicity against human PC3 cells assessed as reduction in cell viability at 300 uM after 48 hrs under normoxic condition by MTT assay", "type": "functional, cell-based", "method_in_brief": "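PC3 human prostate cancer cells seeded at 1 × 10^4/well and exposed for 48 h under normoxia (20% O2). The same run also used hypoxia (0.1% O2). Compounds tested at 30, 100 and 300 μM. Viability is expressed relative to untreated control set at 100%. Mean ± SEM of three experiments.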"}}, "note": "Calls of active or inactive are those of the source. No cut-off for these calls is given here."}
{"compound": "NS(=O)(=O)c1ccc(CCNC(=[Se])Nc2ccc(I)cc2)cc1", "values": [{"measurement": "Activity", "setting": "HT-29 [1]", "result": "inactive"}, {"measurement": "Ki", "setting": "Carbonic anhydrase 9", "result": 54.9, "unit": "nM"}, {"measurement": "Activity", "setting": "MDA-MB-231 [2]", "result": "inactive"}, {"measurement": "Activity", "setting": "PC-3 [3]", "result": "inactive"}, {"measurement": "Activity", "setting": "MDA-MB-231 [4]", "result": "inactive"}, {"measurement": "Activity", "setting": "MDA-MB-231 [5]", "result": "inactive"}, {"measurement": "Activity", "setting": "HT-29 [6]", "result": "inactive"}, {"measurement": "Activity", "setting": "MDA-MB-231 [7]", "result": "inactive"}, {"measurement": "Activity", "setting": "PC-3 [8]", "result": "inactive"}]}
{"compound": "NS(=O)(=O)c1ccc(CCNC(=[Se])Nc2ccccc2)cc1", "values": [{"measurement": "Ki", "setting": "Carbonic anhydrase 9", "result": 5.3, "unit": "nM"}]}
{"compound": "NS(=O)(=O)c1cccc(NC(=[Se])Nc2ccc(F)cc2)c1", "values": [{"measurement": "Ki", "setting": "Carbonic anhydrase 9", "result": 97.8, "unit": "nM"}]}
{"compound": "NS(=O)(=O)c1ccc(CCNC(=[Se])Nc2ccc(Br)cc2)cc1", "values": [{"measurement": "Ki", "setting": "Carbonic anhydrase 9", "result": 4.8, "unit": "nM"}]}
{"compound": "NS(=O)(=O)c1ccc(NC(=[Se])Nc2ccccc2Cl)cc1", "values": [{"measurement": "Ki", "setting": "Carbonic anhydrase 9", "result": 3.9, "unit": "nM"}]}
{"compound": "NS(=O)(=O)c1ccc(CCNC(=[Se])Nc2ccc3ccccc3c2)cc1", "values": [{"measurement": "Ki", "setting": "Carbonic anhydrase 9", "result": 93.1, "unit": "nM"}]}
{"compound": "NS(=O)(=O)c1ccc(NC(=[Se])Nc2cccc(C(F)(F)F)c2)cc1", "values": [{"measurement": "Ki", "setting": "Carbonic anhydrase 9", "result": 15.9, "unit": "nM"}]}
{"compound": "NS(=O)(=O)c1ccc(CCNC(=[Se])Nc2cccc(C(F)(F)F)c2)cc1", "values": [{"measurement": "Ki", "setting": "Carbonic anhydrase 9", "result": 5.8, "unit": "nM"}]}
{"compound": "NS(=O)(=O)c1cccc(NC(=[Se])Nc2ccccc2)c1", "values": [{"measurement": "Ki", "setting": "Carbonic anhydrase 9", "result": 330, "unit": "nM"}]}
{"compound": "NS(=O)(=O)c1ccc(NC(=[Se])Nc2ccccc2)cc1", "values": [{"measurement": "Ki", "setting": "Carbonic anhydrase 9", "result": 78.9, "unit": "nM"}]}
{"compound": "NS(=O)(=O)c1ccc(NC(=[Se])Nc2ccc(F)cc2)cc1", "values": [{"measurement": "Activity", "setting": "HT-29 [1]", "result": "inactive"}, {"measurement": "Ki", "setting": "Carbonic anhydrase 9", "result": 63, "unit": "nM"}, {"measurement": "Activity", "setting": "MDA-MB-231 [9]", "result": "Active"}, {"measurement": "Activity", "setting": "PC-3 [3]", "result": "Active"}, {"measurement": "Activity", "setting": "[10]", "result": "Active"}, {"measurement": "Activity", "setting": "HT-29 [6]", "result": "inactive"}, {"measurement": "Activity", "setting": "PC-3 [8]", "result": "Active"}, {"measurement": "Activity", "setting": "[11]", "result": "Active"}]}
{"compound": "NS(=O)(=O)c1ccc(NC(=O)Nc2ccc(F)cc2)cc1", "values": [{"measurement": "Activity", "setting": "HT-29 [1]", "result": "Active"}, {"measurement": "Activity", "setting": "MDA-MB-231 [9]", "result": "Active"}, {"measurement": "Activity", "setting": "PC-3 [12]", "result": "Active"}, {"measurement": "Activity", "setting": "[10]", "result": "inactive"}, {"measurement": "Activity", "setting": "HT-29 [6]", "result": "Active"}, {"measurement": "Activity", "setting": "[11]", "result": "inactive"}]}
{"compound": "NS(=O)(=O)c1ccc(NC(=[Se])Nc2ccccc2F)cc1", "values": [{"measurement": "Ki", "setting": "Carbonic anhydrase 9", "result": 5.8, "unit": "nM"}]}
{"compound": "NS(=O)(=O)c1ccc(NC(=S)Nc2ccc(F)cc2)cc1", "values": [{"measurement": "Ki", "setting": "Carbonic anhydrase 9", "result": 32.1, "unit": "nM"}, {"measurement": "Activity", "setting": "[10]", "result": "inactive"}, {"measurement": "Activity", "setting": "[11]", "result": "inactive"}]}
{"compound": "COc1ccccc1NC(=[Se])NCCc1ccc(S(N)(=O)=O)cc1", "values": [{"measurement": "Ki", "setting": "Carbonic anhydrase 9", "result": 3.1, "unit": "nM"}]}
{"compound": "NS(=O)(=O)c1ccc(CCNC(=[Se])Nc2ccccc2Cl)cc1", "values": [{"measurement": "Ki", "setting": "Carbonic anhydrase 9", "result": 4.8, "unit": "nM"}]}
{"compound": "NS(=O)(=O)c1ccc(CCNC(=[Se])Nc2ccccc2F)cc1", "values": [{"measurement": "Activity", "setting": "HT-29 [1]", "result": "inactive"}, {"measurement": "Ki", "setting": "Carbonic anhydrase 9", "result": 8.7, "unit": "nM"}, {"measurement": "Activity", "setting": "MDA-MB-231 [2]", "result": "inactive"}, {"measurement": "Activity", "setting": "PC-3 [3]", "result": "Active"}, {"measurement": "Activity", "setting": "MDA-MB-231 [4]", "result": "inactive"}, {"measurement": "Activity", "setting": "MDA-MB-231 [5]", "result": "Active"}, {"measurement": "Activity", "setting": "HT-29 [6]", "result": "inactive"}, {"measurement": "Activity", "setting": "MDA-MB-231 [7]", "result": "Active"}, {"measurement": "Activity", "setting": "PC-3 [8]", "result": "Active"}]}
